In ChEMBL document CHEMBL1121923, “N2- and C-7 substituted actinomycin D analogues: synthesis, DNA-binding affinity, and biochemical and biological properties. Structure-activity relationship” (J Med Chem, 1981):
pEC50: −log10 of the molar value. Converted amounts (≈) assume the structure as drawn. *1 amine or outer side, *2 acyl side, *3 side chain or, on linkers, in order; H or OH if unused. Where a SMILES comes first, the peptide text is derived from it. Bridges are numbered along the chain shown (N, C = ends). Roman numbers before positions name the chains, in order. [ ]: non-standard residue; d: D form. Actinocin(9to1) = Cc1c2oc3c(C)ccc(C(=O)[*:1])c3nc-2c(C(=O)[*:2])c(N)c1=O; NMeV = CN[C@H](C(=O)O)C(C)C; Sar = CNCC(=O)O

Assays:
Calf thymus DNA [1] = assay: Apparent binding constant calf thymus DNA-drug complex; format: nucleic-acid assay; settings: Bos taurus
In short: (§1)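 Calf thymus DNA; spectral titration; binding isotherms in 0.01 M phosphate buffer, pH 7.0, 20 °C; Kapp (per base pair) and Bapp (drug binding sites per base pair) taken from Scatchard plot.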

Calf thymus DNA [2] = assay: Apparent number of binding sites per base pairs in DNA; format: nucleic-acid assay; settings: Bos taurus; in short: as §1
P388 [3] = assay: Median survival time of the P388 cells implanted CDF1 male mice in vivo; format: functional, Mus musculus
In short: (§2)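 CDF1 male mice, groups of seven, given 10^6 P388 cells ip on day 0; drug ip in 5% DMSO–saline on days 1, 5 and 9; controls received vehicle; range of doses tested, optimal nontoxic dose listed; median survival time; %ILS = (treated − control)/control × 100; average of two or more experiments.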

P388 [4] = assay: Concentration required for 50% inhibition of incorporation of labeled thymidine by p388 cells for synthesis of DNA (in vitro); format: functional; settings: Mus musculus, read-out: ED50 (the source's name)
P388 [5] = assay: Concentration required for 50% inhibition of incorporation of labeled uridine by P388 cells for the synthesis of RNA (in vitro); format: functional; settings: Mus musculus, read-out: ED50 (the source's name)
P388 [6] = assay: Percent of increased life span of P388 cells implanted CDF1 male mice; format: functional, Mus musculus; in short: as §2
CCRF-CEM = assay: In vitro antitumor activity against human lymphoblastic leukemia cells.; format: functional; settings: read-out: ID50 (the source's name)
In short: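 Human lymphoblastic leukemia CCRF-CEM cells grown in suspension culture; growth inhibition in vitro; ID50 (ng/mL) reported as the 50% inhibitory dose.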

P388 [7] = assay: Optimal dose for antitumor activity was measured in P388 cells of CDF1 male mice in vivo; format: functional, Mus musculus; in short: as §2
Bos taurus = organism: Bos taurus; assay: Thermal denaturation (deltaTm) of compound against calf thymus DNA was measured; format: ADME; settings: cattle, in vitro
In short: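 Calf thymus DNA (MW 100 000–500 000) in 0.01 M phosphate, 5 × 10^-3 M EDTA, pH 7.0; drug 7 × 10^-4 M, DNA nucleotide 7 × 10^-3 M; 259 nm absorbance read at 0.25–1.0 °C steps; Tm taken at 50% hyperchromicity; ΔTm = complex Tm minus DNA Tm.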

P388 [8] = assay: Optimal dose for antitumor activity was measured in P388 cells of CDF1 male mice in vivo; Highest dose tested; format: functional, Mus musculus; in short: as §2

SMILES: CCCCOc1cc(C(=O)N[C@@H]2C(=O)N[C@H](C(C)C)C(=O)N3CCC[C@@H]3C(=O)N(C)CC(=O)N(C)[C@@H](C(C)C)C(=O)O[C@@H]2C)c2nc3c(C(=O)N[C@H]4C(=O)N[C@@H](C(C)C)C(=O)N5CCC[C@H]5C(=O)N(C)CC(=O)N(C)[C@H](C(C)C)C(=O)O[C@H]4C)c(N)c(=O)c(C)c-3oc2c1C
- K app (Calf thymus DNA [1]): 1.1e+06 M⁻¹

SMILES: Cc1c2oc3c(C)c(O)c(N)c(C(=O)N[C@H]4C(=O)N[C@@H](C(C)C)C(=O)N5CCC[C@H]5C(=O)N(C)CC(=O)N(C)[C@H](C(C)C)C(=O)O[C@H]4C)c3nc-2c(C(=O)N[C@@H]2C(=O)N[C@H](C(C)C)C(=O)N3CCC[C@@H]3C(=O)N(C)CC(=O)N(C)[C@@H](C(C)C)C(=O)O[C@@H]2C)c/c1=N/Cc1ccccc1
- K app (Calf thymus DNA [1]): 5.8e+06 M⁻¹
- Bapp (Calf thymus DNA [2]): 0.049

SMILES: CCCNc1c(C(=O)N[C@@H]2C(=O)N[C@H](C(C)C)C(=O)N3CCC[C@H]3C(=O)N(C)CC(=O)N(C)[C@@H](C(C)C)C(=O)O[C@@H]2C)c2nc3c(C(=O)N[C@@H]4C(=O)N[C@H](C(C)C)C(=O)N5CCC[C@H]5C(=O)N(C)CC(=O)N(C)[C@@H](C(C)C)C(=O)O[C@@H]4C)ccc(C)c3oc-2c(C)c1=O
- MST (P388 [3]): 17 days
- pEC50 (P388 [4]): < 5.26
- pEC50 (P388 [5]): 5.74
- ILS (P388 [6]): 55%
- IC50 (CCRF-CEM): 0.45 µg/mL (≈ 0.347 µM)
- Optimal dose (P388 [7]): 1.2 mg/kg

SMILES: Cc1c2oc3c(C)ccc(C(=O)N[C@@H]4C(=O)N[C@H](C(C)C)C(=O)N5CCC[C@H]5C(=O)N(C)CC(=O)N(C)[C@@H](C(C)C)C(=O)O[C@@H]4C)c3nc-2c(C(=O)N[C@@H]2C(=O)N[C@H](C(C)C)C(=O)N3CCC[C@H]3C(=O)N(C)CC(=O)N(C)[C@@H](C(C)C)C(=O)O[C@@H]2C)c(NCCCN)c1=O
- MST (P388 [3]): 30 days
- pEC50 (P388 [4]): 6.37
- pEC50 (P388 [5]): 6.93
- ILS (P388 [6]): 172%
- IC50 (CCRF-CEM): 0.3 µg/mL (≈ 0.229 µM)
- Optimal dose (P388 [7]): 1.2 mg/kg

SMILES: Cc1c2oc3c(C)ccc(C(=O)N[C@@H]4C(=O)N[C@H](C(C)C)C(=O)N5CCC[C@H]5C(=O)N(C)CC(=O)N(C)[C@@H](C(C)C)C(=O)O[C@@H]4C)c3nc-2c(C(=O)N[C@@H]2C(=O)N[C@H](C(C)C)C(=O)N3CCC[C@H]3C(=O)N(C)CC(=O)N(C)[C@@H](C(C)C)C(=O)O[C@@H]2C)c(N)c1=O [DACTINOMYCIN] (I: T[dV]P[Sar][NMeV] / II: T[dV]P[Sar][NMeV]; ester I:1-I:C, II:1-II:C; linker I:N-II:N via Actinocin(9to1))
- MST (P388 [3]): 24 days
- K app (Calf thymus DNA [1]): 2.3e+07 M⁻¹
- pEC50 (P388 [4]): 6.00
- pEC50 (P388 [5]): 7.34
- ILS (P388 [6]): 129%
- Delta Tm (Bos taurus): 7.1
- IC50 (CCRF-CEM): 0.06 µg/mL (≈ 0.0478 µM)
- Optimal dose (P388 [7]): 0.125 mg/kg
- Bapp (Calf thymus DNA [2]): 0.108

SMILES: CCCCCCCCCCCNc1c(C(=O)N[C@@H]2C(=O)N[C@H](C(C)C)C(=O)N3CCC[C@H]3C(=O)N(C)CC(=O)N(C)[C@@H](C(C)C)C(=O)O[C@@H]2C)c2nc3c(C(=O)N[C@@H]4C(=O)N[C@H](C(C)C)C(=O)N5CCC[C@H]5C(=O)N(C)CC(=O)N(C)[C@@H](C(C)C)C(=O)O[C@@H]4C)ccc(C)c3oc-2c(C)c1=O
- MST (P388 [3]): 10 days
- Highest dose tested (P388 [8]): 1.15 mg/kg
- IC50 (CCRF-CEM): > 15 µg/mL

SMILES: Cc1c2oc3c(C)c(O)c(N)c(C(=O)N[C@H]4C(=O)N[C@@H](C(C)C)C(=O)N5CCC[C@H]5C(=O)N(C)CC(=O)N(C)[C@H](C(C)C)C(=O)O[C@H]4C)c3nc-2c(C(=O)N[C@@H]2C(=O)N[C@H](C(C)C)C(=O)N3CCC[C@@H]3C(=O)N(C)CC(=O)N(C)[C@@H](C(C)C)C(=O)O[C@@H]2C)c/c1=N/Cc1cccc(Oc2ccccc2)c1
- K app (Calf thymus DNA [1]): 8.8e+06 M⁻¹
- Bapp (Calf thymus DNA [2]): 0.055

SMILES: CCCOc1cc(C(=O)N[C@@H]2C(=O)N[C@H](C(C)C)C(=O)N3CCC[C@H]3C(=O)N(C)CC(=O)N(C)[C@@H](C(C)C)C(=O)O[C@@H]2C)c2nc3c(C(=O)N[C@@H]4C(=O)N[C@H](C(C)C)C(=O)N5CCC[C@H]5C(=O)N(C)CC(=O)N(C)[C@@H](C(C)C)C(=O)O[C@@H]4C)c(N)c(=O)c(C)c-3oc2c1C
- MST (P388 [3]): 16 days
- pEC50 (P388 [4]): 5.70
- pEC50 (P388 [5]): 6.64
- ILS (P388 [6]): 52%
- IC50 (CCRF-CEM): 0.31 µg/mL (≈ 0.236 µM)
- Optimal dose (P388 [7]): 0.75 mg/kg

SMILES: Cc1c2oc3c(C)c(O)c(N)c(C(=O)N[C@@H]4C(=O)N[C@H](C(C)C)C(=O)N5CCC[C@H]5C(=O)N(C)CC(=O)N(C)[C@@H](C(C)C)C(=O)O[C@H]4C)c3nc-2c(C(=O)N[C@@H]2C(=O)N[C@H](C(C)C)C(=O)N3CCC[C@H]3C(=O)N(C)CC(=O)N(C)[C@@H](C(C)C)C(=O)O[C@H]2C)cc1=N
- K app (Calf thymus DNA [1]): 2.3e+07 M⁻¹
- Bapp (Calf thymus DNA [2]): 0.121

SMILES: CCOc1cc(C(=O)N[C@@H]2C(=O)N[C@H](C(C)C)C(=O)N3CCC[C@@H]3C(=O)N(C)CC(=O)N(C)[C@@H](C(C)C)C(=O)O[C@@H]2C)c2nc3c(C(=O)N[C@H]4C(=O)N[C@@H](C(C)C)C(=O)N5CCC[C@H]5C(=O)N(C)CC(=O)N(C)[C@H](C(C)C)C(=O)O[C@H]4C)c(N)c(=O)c(C)c-3oc2c1C
- K app (Calf thymus DNA [1]): 6.9e+06 M⁻¹
- Bapp (Calf thymus DNA [2]): 0.097
